Legend:
[1] = target: T1, 5-hydroxytryptamine receptor 1A (Homo sapiens, UniProt P08908); assay: Displacement of [3H]-8-OH-DPAT from human recombinant 5-HT1A receptor expressed in HEK293 cells incubated for 60 mins by microbeta2 scintillation counter; assay type: cell-based
T1 sequence (P08908 whole entry): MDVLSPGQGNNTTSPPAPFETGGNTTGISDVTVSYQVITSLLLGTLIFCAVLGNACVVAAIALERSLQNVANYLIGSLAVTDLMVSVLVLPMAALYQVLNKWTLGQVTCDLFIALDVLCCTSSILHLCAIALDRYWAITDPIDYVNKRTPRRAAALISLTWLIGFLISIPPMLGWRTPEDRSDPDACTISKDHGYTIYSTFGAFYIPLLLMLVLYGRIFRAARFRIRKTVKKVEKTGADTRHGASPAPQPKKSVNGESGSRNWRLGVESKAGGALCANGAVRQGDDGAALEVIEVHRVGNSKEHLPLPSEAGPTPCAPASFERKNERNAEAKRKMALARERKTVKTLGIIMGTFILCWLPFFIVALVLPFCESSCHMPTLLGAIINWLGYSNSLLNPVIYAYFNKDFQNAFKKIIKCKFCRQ

[2] = target: 5-hydroxytryptamine receptor 6 (Homo sapiens) (UniProt P50406); assay: Displacement of [3H]-LSD from human recombinant 5-HT6 receptor expressed in CHO cells at 10^-7 M incubated for 60 mins by microbeta2 scintillation counter relative to control; assay type: cell-based
Method in brief: (§1)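 Radioligand displacement from recombinant human receptor membranes, tested at two final concentrations (10^-6 and 10^-7 M), with scintillation counting. Results were expressed as percent inhibition of specific binding.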

[3] = target: 3',5'-cyclic-AMP phosphodiesterase 4B (Homo sapiens) (UniProt Q07343); assay: Inhibition of human recombinant full length N-terminal GST-tagged PDE4B1 expressed in baculovirus infected Sf9 cells at 10^-5 M using cAMP as substrate incubated for 20 mins followed by substrate addition by luciferase assay relative to control
[4] = target: 5-hydroxytryptamine receptor 2A (Homo sapiens) (UniProt P28223); conditions: HEK293, at 1 µM
[5] = target: T2, 5-hydroxytryptamine receptor 7 (Homo sapiens, UniProt P34969); assay: biochemical; assay type: cell-based, CHO
[6] = target: 5-hydroxytryptamine receptor 2A (Homo sapiens) (UniProt P28223); conditions: HEK293, at 0.1 µM
[7] = target: 5-hydroxytryptamine receptor 6 (Homo sapiens) (UniProt P50406); assay: Displacement of [3H]-LSD from human recombinant 5-HT6 receptor expressed in CHO cells at 10^-6 M incubated for 60 mins by microbeta2 scintillation counter relative to control; assay type: cell-based; method in brief: as §1
in vitro [8] = conditions: CD1, mouse
[9] = target: T3, 5-hydroxytryptamine receptor 1A (Homo sapiens) (UniProt P08908); assay: Antagonist activity at human recombinant 5-HT1A receptor expressed in CHOK1 cells assessed as equilibrium binding constant incubated for 25 mins followed by addition of methiothepin by microbeta2 scintillation counter; assay type: cell-based; conditions: in the assay text read “serotonin” for “methiothepin”
T3 sequence (whole entry): T1 sequence (P08908 whole entry)
Method in brief: (§2)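 Aequorin Ca2+ assay in antagonist mode in CHO-K1 cells expressing human 5-HT1A, Gα16 and mitochondrial aequorin, loaded with 5 μM coelenterazine h. Cells were injected onto the compounds (8–10 concentrations) and incubated for 25 min.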

[10] = target: T2, 5-hydroxytryptamine receptor 7; assay: Agonist activity at human recombinant 5-HT7 receptor expressed in CHOK1 cells by LANCE TR-FRET assay relative to control; assay type: cell-based
Method in brief: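 cAMP assay in CHO-K1 cells expressing human 5-HT7 […], at 2x10^5 cells/ml in HBSS with 5 mM HEPES, IBMX and 0.1% BSA, pH 7.4. Cells were stimulated with the compounds (8 concentrations) for 60 min at room temperature. cAMP was read by LANCE Ultra TR-FRET after 1 h with tracer and antibody. EC50 was obtained by nonlinear regression.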

[11] = Selectivity index, ratio of IC50 for human HaCaT cells for human PC3 cells; assay type: toxicity; conditions: HaCaT cells versus PC3 cells, read-out: Ratio IC50
in vitro [12] = conditions: CD1, mouse, liver microsomes
[13] = target: T2, 5-hydroxytryptamine receptor 7; assay: Antagonist activity at human recombinant 5-HT7 receptor expressed in CHOK1 cells assessed as equilibrium binding constant measured after 60 mins in the presence of serotonin by LANCE TR-FRET assay; assay type: cell-based
Mus musculus [14] = assay: Effect on locomotor activity in Swiss albino mouse at 0.625 to 2.5 mg/kg, ip; assay type: ADME, organism-based; conditions: in vivo
Method in brief: (§3)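 Male Swiss albino mice were dosed ip in 1% Tween 80 at 10 ml/kg 60 min before testing. Each mouse was placed individually in a cage in a photobeam activity monitor. Ambulation crossings were counted from 2 to 6 min.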

SW480 = assay: Cytotoxicity against human SW480 cells assessed as growth inhibition measured after 72 hrs by MTT assay; assay type: functional, cell-based; conditions: SW480, 72 h
Method in brief: (§4)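 Cells were seeded at 1 × 10^4 per well: SW480 in MEM, PC3 in RPMI 1640, HaCaT in DMEM high glucose, each with 10% FBS. Compounds were added at 10–140 µM and incubated for 72 h. MTT was then added at 0.5 mg/mL in serum-free medium for 4 h at 37 °C. Formazan was dissolved in DMSO/isopropanol (1:1) and read at 570 nm. IC50 was given in µM; untreated cells served as control.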

[15] = Metabolic stability in mouse liver microsomes assessed as metabolite formation measured after 30 mins in the presence of NADPH by LC-MS/MS analysis; assay type: ADME, Microsome; conditions: 0.5 h
Method in brief: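 Compound (20 µM final) was preincubated with mouse liver microsomes (0.4 mg/mL) in 100 mM potassium phosphate, pH 7.4, at 37 °C for 15 min. The reaction was started with an NADPH-regenerating system and sampled at 5, 15 and 30 min. Levallorphan internal standard was added, the reaction was stopped with perchloric acid, and samples were analysed by LC-MS/MS. No-NADPH incubations served as negative controls.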

[16] = Selectivity index, ratio of IC50 for human HaCaT cells to IC50 for human SW480 cells
Mus musculus [17] = assay: Antidepressant activity in Swiss albino mouse assessed as decrease in immobility time at 0.625 to 2.5 mg/kg, ip measured after 60 mins by forced swim test relative to control; assay type: functional; set-up: scale not given: the % may be the effect or the level left
Method in brief: (§5)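 Male Swiss albino mice (22–26 g), 7–10 per dose, were dosed ip in 1% Tween 80 at 10 ml/kg 60 min before the test. In the Porsolt test, each mouse was placed for 6 min in a cylinder with 6 cm of water at 23–25 °C. Immobility was scored over the last 4 min and compared with vehicle controls by ANOVA/Bonferroni.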

[18] = target: T3, 5-hydroxytryptamine receptor 1A (Homo sapiens); assay: Antagonist activity at human recombinant 5-HT1A receptor expressed in CHOK1 cells incubated for 25 mins followed by addition of […] by microbeta2 scintillation counter relative to control; assay type: cell-based; method in brief: as §2
PC-3 = assay: Cytotoxicity against human PC3 cells assessed as growth inhibition measured after 72 hrs by MTT assay; assay type: functional, cell-based; conditions: PC-3, 72 h; method in brief: as §4
[19] = target: T1, 5-hydroxytryptamine receptor 1A; assay: Antagonist activity at human recombinant 5-HT1A receptor expressed in CHOK1 cells incubated for 25 mins followed by addition of methiothepin by microbeta2 scintillation counter; assay type: cell-based; method in brief: as §2
[20] = target: T2, 5-hydroxytryptamine receptor 7; assay: Antagonist activity at human recombinant 5-HT7 receptor expressed in CHOK1 cells measured after 60 mins in the presence of serotonin by LANCE TR-FRET assay; assay type: cell-based
[21] = target: T3, 5-hydroxytryptamine receptor 1A (Homo sapiens); assay: Agonist activity at human recombinant 5-HT1A receptor expressed in CHOK1 cells measured after 1 hr by microbeta2 scintillation counter relative to control; assay type: cell-based
Method in brief: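 Aequorin Ca2+ assay in CHO-K1 cells coexpressing mitochondrial aequorin, human 5-HT1A and Gα16. Thawed cells were loaded with coelenterazine h (5 μM final) for 16 h at 16 °C in the dark with agitation, then diluted to 5000 cells/ml. After 1 h they were injected onto the compounds (8–10 concentrations) and luminescence was recorded for 30 s.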

[22] = target: T2, 5-hydroxytryptamine receptor 7; assay: Antagonist activity at human recombinant 5-HT7 receptor expressed in CHOK1 cells measured after 60 mins in the presence of serotonin by LANCE TR-FRET assay relative to control; assay type: cell-based
HaCaT = assay: Cytotoxicity against human HaCaT cells assessed as growth inhibition measured after 72 hrs by MTT assay; assay type: cell-based; method in brief: as §4
[23] = target: 3',5'-cyclic-AMP phosphodiesterase 4B (Homo sapiens) (UniProt Q07343); conditions: Sf9, 10^-5.5 M
Mus musculus [24] = assay: Effect on locomotor activity in Swiss albino mouse at 0.625 mg/kg, ip; assay type: ADME, organism-based; conditions: in vivo; method in brief: as §3
Mus musculus [25] = assay: Antidepressant activity in Swiss albino mouse assessed as decrease in immobility time at 0.625 mg/kg, ip measured after 60 mins by forced swim test relative to control; assay type: functional; set-up: scale not given: the % may be the effect or the level left; method in brief: as §5
[26] = in the assay text read “serotonin” for “methiothepin”, read-out: IC50

Chain of 5-hydroxytryptamine receptor 6 (Homo sapiens) (P50406 whole entry): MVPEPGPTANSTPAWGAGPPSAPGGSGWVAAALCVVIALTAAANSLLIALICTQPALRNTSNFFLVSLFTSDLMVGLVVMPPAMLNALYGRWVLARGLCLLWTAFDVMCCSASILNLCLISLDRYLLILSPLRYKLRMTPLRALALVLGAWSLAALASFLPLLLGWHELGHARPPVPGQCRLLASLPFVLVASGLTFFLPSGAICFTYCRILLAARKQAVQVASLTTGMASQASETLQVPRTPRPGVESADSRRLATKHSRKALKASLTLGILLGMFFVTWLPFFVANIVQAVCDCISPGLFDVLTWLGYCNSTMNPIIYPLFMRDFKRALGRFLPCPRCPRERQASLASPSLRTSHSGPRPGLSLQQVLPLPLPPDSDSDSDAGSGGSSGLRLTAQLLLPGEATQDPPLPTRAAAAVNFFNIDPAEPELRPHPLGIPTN
T2 sequence (P34969 whole entry): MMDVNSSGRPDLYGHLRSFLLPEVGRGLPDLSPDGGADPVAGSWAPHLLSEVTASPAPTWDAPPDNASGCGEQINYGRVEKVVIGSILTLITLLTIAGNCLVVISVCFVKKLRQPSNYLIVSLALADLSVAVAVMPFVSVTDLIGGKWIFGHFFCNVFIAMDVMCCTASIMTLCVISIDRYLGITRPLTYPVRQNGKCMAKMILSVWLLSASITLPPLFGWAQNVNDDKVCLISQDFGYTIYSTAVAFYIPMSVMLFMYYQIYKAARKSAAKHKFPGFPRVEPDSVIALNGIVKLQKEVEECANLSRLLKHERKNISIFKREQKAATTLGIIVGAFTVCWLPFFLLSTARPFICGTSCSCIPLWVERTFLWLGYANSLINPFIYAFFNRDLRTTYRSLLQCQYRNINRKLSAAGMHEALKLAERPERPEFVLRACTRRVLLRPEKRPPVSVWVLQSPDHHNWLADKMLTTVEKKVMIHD
Chain of 3',5'-cyclic-AMP phosphodiesterase 4B (Homo sapiens) (Q07343 whole entry): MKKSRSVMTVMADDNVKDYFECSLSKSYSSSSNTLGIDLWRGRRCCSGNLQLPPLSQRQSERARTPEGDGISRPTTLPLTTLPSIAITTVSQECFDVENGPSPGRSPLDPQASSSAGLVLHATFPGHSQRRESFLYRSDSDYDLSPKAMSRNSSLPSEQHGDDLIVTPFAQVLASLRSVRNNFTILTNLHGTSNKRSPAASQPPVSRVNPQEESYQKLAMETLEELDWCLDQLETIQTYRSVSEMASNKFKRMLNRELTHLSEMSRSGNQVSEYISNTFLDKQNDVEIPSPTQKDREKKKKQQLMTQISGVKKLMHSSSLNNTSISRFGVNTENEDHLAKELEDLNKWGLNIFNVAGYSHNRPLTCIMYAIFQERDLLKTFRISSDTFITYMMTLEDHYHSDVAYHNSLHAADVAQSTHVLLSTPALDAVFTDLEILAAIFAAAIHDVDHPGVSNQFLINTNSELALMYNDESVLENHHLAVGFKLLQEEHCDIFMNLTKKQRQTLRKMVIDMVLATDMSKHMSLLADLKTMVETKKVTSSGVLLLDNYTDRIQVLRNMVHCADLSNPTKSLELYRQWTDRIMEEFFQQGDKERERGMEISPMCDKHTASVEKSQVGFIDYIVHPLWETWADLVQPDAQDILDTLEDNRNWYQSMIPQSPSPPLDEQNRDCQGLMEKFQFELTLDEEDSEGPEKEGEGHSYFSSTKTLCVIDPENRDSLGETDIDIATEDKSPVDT
Chain of 5-hydroxytryptamine receptor 2A (Homo sapiens) (P28223 whole entry): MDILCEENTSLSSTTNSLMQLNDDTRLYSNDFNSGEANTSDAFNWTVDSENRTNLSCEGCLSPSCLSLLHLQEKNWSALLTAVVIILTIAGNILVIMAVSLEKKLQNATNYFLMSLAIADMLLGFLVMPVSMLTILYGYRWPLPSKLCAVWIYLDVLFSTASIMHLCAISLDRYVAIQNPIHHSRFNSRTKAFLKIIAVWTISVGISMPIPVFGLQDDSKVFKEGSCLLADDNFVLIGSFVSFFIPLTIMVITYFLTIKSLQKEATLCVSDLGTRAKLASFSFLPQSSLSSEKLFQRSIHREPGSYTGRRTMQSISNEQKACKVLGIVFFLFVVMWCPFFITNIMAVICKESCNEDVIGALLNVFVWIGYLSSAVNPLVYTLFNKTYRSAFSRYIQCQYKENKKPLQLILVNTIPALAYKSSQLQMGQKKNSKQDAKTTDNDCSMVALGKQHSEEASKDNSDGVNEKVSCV

| SMILES | Ki [1] [µM] | inhibition [2] [%] | inhibition [3] [%] | inhibition [4] [%] | Ki [5] [µM] | inhibition [6] [%] | inhibition [7] [%] | other results |
| --- | --- | --- | --- | --- | --- | --- | --- | --- |
| COc1ccc(/C=C2\NC(=O)N(CCCN3CCN(c4ccccc4OC)CC3)C2=O)cc1OC1CCCC1 | 0.037 | 0 | 3 | 96 | 0.006 | 44 | 13 |  |
| COc1ccc(/C=C2\NC(=O)N(CCCN3CCN(c4ncccn4)CC3)C2=O)cc1OC | 0.012 | 8 | 1 | 78 | 0.074 | 23 | 15 |  |
| CC(C)NCC(O)COc1cccc2ccccc12 (stereo unspecified) [PROPRANOLOL] |  |  |  |  |  |  |  | half-life (in vitro [8]; microsomes): 84.5 min |
| COc1ccc(/C=C2\NC(=O)N(CCCCN3CCN(c4ccccc4OC)CC3)C2=O)cc1OC1CCCC1 | 0.001 | 0 | 14 | 95 | 0.001 | 50 | 5 | Kb [9]: 0.0017 µM; Emax [10]: 14%; selectivity ratio [11]: 0.59; microsomal CLint (in vitro [12]): 136 µL/min/mg; Kb [13]: 0.073 µM; Activity (Mus musculus [14]): Non-Toxic; IC50 (SW480): 185 µM; half-life (in vitro [8]; liver microsomes): 12.8 min; Drug metabolism [15]: Metabolite_Detected; Ratio IC50 [16]: 0.81; Activity (Mus musculus [17]): 30%; Emax [18]: 3%; IC50 (PC-3): 254 µM; IC50 [19, 26]: 0.054 µM; IC50 ([19]; read-out: pIC50 (converted)): 0.0617 µM; IC50 [20]: 0.219 µM; Emax [21]: 6%; Emax [22]: 33%; IC50 (HaCaT): 151 µM |
| COc1ccc(/C=C2\NC(=O)N(CCCCN3CCN(c4ccccc4OC)CC3)C2=O)cc1OC | 0.007 | 0 | 8 | 87 | 0.016 | 31 | 9 |  |
| COc1ccc(/C=C2\NC(=O)N(CCCN3CCN(c4cccc(Cl)c4Cl)CC3)C2=O)cc1OC | 0.053 | 0 | 5 | 97 | 0.022 | 61 | 72 |  |
| COc1ccc(/C=C2\NC(=O)N(CCCN3CCN(c4ccccc4OC)CC3)C2=O)cc1OC | 0.013 | 0 | 9 | 83 | 0.042 | 25 | 0 |  |
| COc1cccc2c1C(=O)c1c(O)c3c(c(O)c1C2=O)C[C@@](O)(C(=O)CO)C[C@@H]3O[C@H]1C[C@H](N)[C@H](O)[C@H](C)O1 [DOXORUBICIN] |  |  |  |  |  |  |  | IC50 (SW480): 0.29 µM; IC50 (PC-3): 0.59 µM; IC50 (HaCaT): 0.235 µM |
| CSc1ccc2c(c1)C(N1CCN(C)CC1)Cc1ccccc1S2 (stereo unspecified) |  | 99 |  |  |  |  | 99 |  |
| CC1CCN(CC[C@H]2CCCN2S(=O)(=O)c2cccc(O)c2)CC1 |  |  |  |  |  |  |  | Emax [22]: 8% |
| COc1ccc(/C=C2\NC(=O)N(CCCCN3CCN(c4cccc(Cl)c4Cl)CC3)C2=O)cc1OC1CCCC1 | 0.132 | 8 | 3 | 90 | 0.125 | 39 | 34 |  |
| COc1ccc(C2CNC(=O)C2)cc1OC1CCCC1 (stereo unspecified) |  |  |  |  |  |  |  | inhibition [23]: 84% |
| COc1ccc(/C=C2\NC(=O)N(CCCN3CCN(c4cccc(Cl)c4Cl)CC3)C2=O)cc1OC1CCCC1 | > 1 | 0 | 3 | 96 | 0.38 | 27 | 70 |  |
| COc1ccc(/C=C2\NC(=O)N(CCCCN3CCN(c4ncccn4)CC3)C2=O)cc1OC1CCCC1 | 0.064 | 0 | 10 | 78 | 0.298 | 19 | 8 |  |
| COc1ccc(/C=C2\NC(=O)N(CCCN3CCN(c4ncccn4)CC3)C2=O)cc1OC1CCCC1 | 0.085 | 0 | 9 | 89 | > 1 | 33 | 23 |  |
| COc1ccc(/C=C2\NC(=O)N(CCCCN3CCN(c4ncccn4)CC3)C2=O)cc1OC | 0.045 | 0 | 14 | 41 | 0.933 | 0 | 0 |  |
| COc1ccc(/C=C2\NC(=O)N(CCCCN3CCN(c4cccc(Cl)c4Cl)CC3)C2=O)cc1OC | 0.0002 | 6 | 5 | 98 | 0.0008 | 82 | 82 | Activity (Mus musculus [24]): Non-Toxic; Kb [9]: 0.0013 µM; Emax [10]: 13%; selectivity ratio [11]: 1.31; Kb [13]: 0.0543 µM; IC50 (SW480): 255 µM; Ratio IC50 [16]: 1.16; Activity (Mus musculus [25]): 27%; Emax [18]: 15%; IC50 (PC-3): 227 µM; IC50 [19, 26]: 0.039 µM; IC50 [20]: 0.163 µM; Emax [21]: 12%; Emax [22]: 37%; IC50 (HaCaT): 296 µM |

— ChEMBL document CHEMBL4342411, “Novel multitarget 5-arylidenehydantoins with arylpiperazinealkyl fragment: Pharmacological evaluation and investigation of cytotoxicity and metabolic stability” (Bioorg Med Chem, 2019)
